In ChEMBL document CHEMBL3044677, “Metabolism and metabolites of dithiocarbamates in the plant pathogenic fungus Leptosphaeria maculans” (J Agric Food Chem, 2012):
Active and inactive are the calls of the source. The rule behind the calls is not given here.

Columns and labels:
[1] = system: Plenodomus lingam; test: Antifungal activity against Leptosphaeria maculans isolate BJ-125/UAMH-9410 assessed as mycelial growth inhibition at 0.1 mM incubated under constant light for 5 days by mycelial radial growth bioassay; assay type: functional; conditions: for inhibition of growth at 100 µM: isolate BJ-125/UAMH-9410, 120 h, read-out: GI
How it was run: (§1)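 Mycelial radial growth assay. L. maculans (BJ125 or UAMH-9410) was grown on V8 agar. A 4 mm plug cut from 7-day-old V8 plates was placed upside down at the centre of PDA wells (33 mm) containing compound dissolved in CH3CN. Controls held 1% CH3CN in PDA. Plates were incubated under constant light for 5 days. Mycelial diameter was measured, and % inhibition = 100 − [(amended/control diameter) × 100]. Triplicate, at least twice; mean ± SD.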

[2] = system: Plenodomus lingam; test: Antifungal activity against Leptosphaeria maculans isolate BJ-125/UAMH-9410 assessed as mycelial growth inhibition at 0.2 mM incubated under constant light for 5 days by mycelial radial growth bioassay; assay type: functional; conditions: isolate BJ-125/UAMH-9410, 120 h, read-out: GI; how it was run: as §1
[3] = system: Plenodomus lingam; test: Antifungal activity against Leptosphaeria maculans isolate BJ-125/UAMH-9410 assessed as mycelial growth inhibition at 0.5 mM incubated under constant light for 5 days by mycelial radial growth bioassay; assay type: functional; conditions: isolate BJ-125/UAMH-9410, 120 h, read-out: GI; how it was run: as §1
[4] = Drug metabolism in Leptosphaeria maculans isolate BJ-125 assessed as drug recovery at 0.10 mM after 24 hr by HPLC analysis; assay type: ADME, organism-based; conditions: plenodomus lingam, Leptosphaeria maculans isolate BJ-125 (fungus); read-out: Drug recovery
How it was run: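 Minimal medium (50 mL) was inoculated with isolate BJ-125 spores (106/mL) and shaken at 120 rpm, 23 °C, under constant light. After 2 days, compound in CH3CN was added (final 0.10 mM), also to noninoculated medium as a stability control. Broth samples taken up to 72 h were extracted with EtOAc and quantified by HPLC-DAD against calibration curves; basified broth was extracted with CHCl3/MeOH for amines. At least three independent experiments ± SD.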

Row | SMILES | growth inhibition (GI) [1] | inhibition of growth at 200 µM [2] | inhibition of growth at 500 µM [3] | inhibition of growth at 100 µM [1] | remaining at 24 h, 100 µM [4]
1 | COn1c(CN)cc2ccccc21 | inactive | 8% | 19% | – | –
2 | COn1c(CNC(C)=O)cc2ccccc21 | – | 11% | 15% | 4% | –
3 | CC(=O)NCc1ccc(-c2ccccc2)cc1 | – | 17% | 30% | 9% | –
4 | NCCCc1c[nH]c2ccccc12 | inactive | 14% | 27% | – | –
5 | CC(=O)NCCCc1c[nH]c2ccccc12 | – | 13% | 24% | 10% | –
6 | OCCCc1c[nH]c2ccccc12 | – | 14% | 18% | 7% | –
7 | CSC(=S)NCc1ccc(-c2ccccc2)cc1 | – | 32% | 46% | 14% | < 5%
8 | CSC(=S)OCCCc1c[nH]c2ccccc12 | – | 18% | 31% | 5% | –
9 | CC(=O)NCc1cc2ccccc2[nH]1 | – | 18% | 33% | 7% | –
10 | CS/C(S)=N/CCCc1c[nH]c2ccccc12 | – | 46% | 67% | 21% | 37%
11 | COn1c(CNC(=S)SC)cc2ccccc21 [1-METHOXYISOBRASSININ] | – | 15% | 34% | 7% | 47%
12 | NCc1cc2ccccc2[nH]1 [2-INDOLYLMETHANAMINE] | inactive | 19% | 33% | – | –
13 | c1ccc2[nH]cnc2c1 [BENZIMIDAZOLE] | – | 20% | 35% | 11% | –
14 | CSC(=S)NCc1c[nH]c2ccccc12 [BRASSININ] | – | 21% | 55% | 10% | < 5%
15 | CSC(=S)NCc1cc2ccccc2[nH]1 [ISOBRASSININ] | – | 22% | 43% | 13% | < 5%
16 | CSC(=S)NCCc1c[nH]c2ccccc12 [METHYL TRYPTAMINEDITHIOCARBAMATE] | – | 71% | 100% | 43% | 55%
17 | CSC(=S)OCCc1c[nH]c2ccccc12 [METHYL TRYPTOPHOLDITHIOCARBAMATE] | – | 15% | 32% | 7% | 15%
18 | CC(=O)NCCc1c[nH]c2ccccc12 [NB-ACETYLTRYPTAMINE] | inactive | 7% | 15% | – | –
19 | NCCc1c[nH]c2ccccc12 [TRYPTAMINE] | – | 15% | 28% | 12% | –
20 | OCCc1c[nH]c2ccccc12 [TRYPTOPHOL] | inactive | 16% | 29% | – | –
